A short description of experiment [1]: (§1) Antagonist activity against Voltage-gated sodium channel in Swiss-Webster mouse primary cerebrocortical neurons assessed as inhibition of veratridine-induced sodium influx by SBFI-AM dye based fluorescence assay. The method, boiled down:
(§2)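 Primary cortical neurons from E17 Swiss-Webster mouse embryos, plated at 1.5 × 10^5 cells/well and used at 7–9 days in vitro. Cells were loaded with 10 μM SBFI-AM plus 0.02% Pluronic F-127 for 1 h at 37 °C in Locke's buffer (pH 7.4), then equilibrated 15 min. Baseline was read for 60 s, then compound and/or veratridine was added. Ex 340/380 nm, em 505 nm, background-corrected 340/380 ratio. IC50 from a three-parameter logistic fit, 4–7 experiments.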

Another experiment is filed under the species Mus musculus. Described as §1. The essentials:
as §2

Each structure is given as a SMILES string.

`C[C@H]1CCCC(=O)N(C)/C=C/CC[C@@H](C)C(=O)O[C@H](C(C)(C)C)C1`: the IC50 in experiment [1] was > 10 µM. Turning to `CNC(=O)CCC[C@@H](C)C[C@@H](OC(=O)[C@@H](C)CCCCO)C(C)(C)C`, the IC50 in experiment [1] is > 10 µM.

As to `C[C@@H]1CCCC(=O)N(C)/C=C/CC[C@@H](C)C(=O)O[C@H](C(C)(C)C)C1`, in experiment [1], the IC50 worked out at 19.1 µM. Still for that read-out and setting: in the case of `C[C@H](CCCC(N)=O)C[C@@H](OC(=O)[C@H](C)CC/C=C/I)C(C)(C)C` it was > 10 µM. On to `C[C@H]1CCCC(=O)N(C)/C=C/CC[C@H](C)C(=O)O[C@H](C(C)(C)C)C1`, for which, in the experiment filed under Mus musculus, the inhibition entry was “Dose-dependent effect”. Moreover, the concentration for half-maximal inhibition (IC50) in experiment [1] worked out at 4 µM. Turning to `CNC(=O)CCC[C@@H](C)C[C@@H](OC(=O)[C@H](C)CCCCO)C(C)(C)C`, in experiment [1], the half-inhibitory concentration (IC50) was > 10 µM.

As to `C[C@@H]1CCCC(=O)N(C)CCCC[C@@H](C)C(=O)O[C@@H](C(C)(C)C)C1`, the half-maximal inhibitory concentration (IC50) in experiment [1] is 3 µM. Consider `C[C@@H]1CCCC(=O)N(C)/C=C/CC[C@@H](C)C(=O)O[C@@H](C(C)(C)C)C1`, for which the inhibition result in the experiment listed under Mus musculus was “Dose-dependent effect”. The concentration for half-maximal inhibition (IC50) in experiment [1] was determined as 2.1 µM. For `C[C@@H]1CCCC(=O)N(C)/C=C/CC[C@H](C)C(=O)O[C@H](C(C)(C)C)C1`, the 50% inhibitory concentration (IC50) in experiment [1] was 21 µM. `CNC(=O)CCC[C@@H](C)C[C@@H](OC(=O)[C@H](C)CCCC(=O)O)C(C)(C)C`: the half-inhibitory concentration (IC50) in experiment [1] is > 10 µM.

Regarding `C[C@@H]1CCCC(=O)N(C)/C=C/CC[C@H](C)C(=O)O[C@@H](C(C)(C)C)C1`, the 50% inhibitory concentration (IC50) in experiment [1] is > 10 µM.

For `C[C@@H]1CCCC(=O)N(C)CCCC[C@H](C)C(=O)O[C@@H](C(C)(C)C)C1`, in experiment [1], the 50% inhibitory concentration (IC50) came to 4.5 µM.

The values are drawn from ChEMBL document CHEMBL3352348, “Detailed analysis of (-)-palmyrolide a and some synthetic derivatives as voltage-gated sodium channel antagonists” (J Nat Prod, 2014).
